Source: publication PMC4749511 (Bioorganic & medicinal chemistry, 2015)
“Also recorded” adds a separate entry of the source.

tested on: EGFP-H-Ras; assay: EGFP-H-Ras plasma membrane localization by confocal microscopy; assay type: cell-based, human; settings: HCT-116 cells, FTI 2 μM, 20 hours
Outline: (§1)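 HCT-116 cells (DMEM, 10% FBS, 1% NEAA, 37 °C, 5% CO2) seeded at 4 × 10^4 per glass-bottom well and transfected 24 h later with the EGFP-Ras plasmid (0.5 μg DNA per 1 μL TrueFect). Treated with FTI or DMSO vehicle for 20 h, then live confocal imaging (488 nm excitation, 500-600 nm emission), at least 40 cells per condition. Normalised (0-1) line-scan intensity across each cell; PM width 1 μm.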

Molecule	H-Ras PM association (percent of total fluorescence at the PM) [%]
CC[C@H](C)[C@@H](CO[C@@H](Cc1ccccc1)C(=O)N[C@@H](CCS(C)(=O)=O)C(=O)OC(C)C)NC[C@@H](N)CS [L744,832]	< 10

target: T1, human Rce1 (HsRce1) (Homo sapiens, UniProt Q9Y256); assay: not given; settings: read-out: HsRce1 IC50; in vitro proteolysis assay; cited from earlier work
T1 sequence (Q9Y256 1-329): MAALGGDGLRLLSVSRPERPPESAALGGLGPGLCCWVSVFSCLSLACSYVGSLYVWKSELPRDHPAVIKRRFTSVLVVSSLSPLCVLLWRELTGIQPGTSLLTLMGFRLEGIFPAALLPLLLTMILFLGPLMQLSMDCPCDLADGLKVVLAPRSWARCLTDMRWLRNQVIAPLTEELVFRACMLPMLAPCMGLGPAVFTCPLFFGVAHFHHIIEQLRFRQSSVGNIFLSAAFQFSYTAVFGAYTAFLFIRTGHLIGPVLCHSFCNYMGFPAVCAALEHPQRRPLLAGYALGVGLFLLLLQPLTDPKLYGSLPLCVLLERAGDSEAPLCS

Molecule	IC50 [µM]
O=C(O)c1ccc(NC(c2ccccc2)c2ccc3cccnc3c2O)cc1 (stereo not drawn) [Compound 1, 4-(((8-Hydroxyquinolin-7-yl)(phenyl)methyl)amino)benzoic acid]	9

tested on: GFP-Ras2p reporter; assay: not given; settings: yeast cells; cited from earlier work

Molecule	GFP-Ras2p reporter mislocalization (in words)
O=C(O)c1ccc(NC(c2ccccc2)c2ccc3cccnc3c2O)cc1 (stereo not drawn) [Compound 1, 4-(((8-Hydroxyquinolin-7-yl)(phenyl)methyl)amino)benzoic acid]	mislocalizes a GFP-Ras2p reporter

target: rat FTase (Rattus norvegicus, UniProt Q02293+Q04631); assay: Fluorescence-based FTase assay; assay type: biochemical; settings: tested at 10, 25 and 50 μM
Outline: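 Rat FTase added in enzyme solution (62.5 nM FTase, Tris pH 7.5, ZnCl2, MgCl2, KCl, DTT, BSA) to start reaction. Wells held dansyl-GCVLS, FPP, DTT, Tris pH 7.5, MgCl2, ZnCl2, octyl-β-D-glucopyranoside and test compound in DMSO (12.5 μL DMSO per 250 μL). Fluorescence read at 340 nm excitation, 535 nm emission, every 40 s for 1 h. Rate from first 10 min converted to nM/s via νi = RP/ΔF.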

FTase activity inhibition (in words)	Molecule
not inhibited	Oc1c(C(Nc2ccccc2)c2ccccc2)ccc2cccnc12 (stereo not drawn) [Compound 2, 7-(Phenyl(phenylamino)methyl)quinolin-8-ol]
not inhibited	O=C(O)c1ccc(NC(c2ccc(Br)cc2)c2ccc3cccnc3c2O)cc1 (stereo not drawn) [Compound 5, 4-(((4-Bromophenyl)(8-hydroxyquinolin-7-yl)methyl)amino)benzoic acid]
not inhibited	O=C(O)c1cccc(NC(c2ccccc2)c2ccc3ccccc3c2O)c1 (stereo not drawn) [Compound 30, 3-(((1-Hydroxynaphthalen-2-yl)(phenyl)methyl)amino)benzoic acid]

tested on: EGFP-K-Ras (K-Ras4b); assay: EGFP-K-Ras plasma membrane localization by confocal microscopy; assay type: cell-based, human; settings: HCT-116 cells, FTI 2 μM, 20 hours
Outline: as §1

Molecule	K-Ras PM association (percent of total fluorescence at the PM) [%]
CC[C@H](C)[C@@H](CO[C@@H](Cc1ccccc1)C(=O)N[C@@H](CCS(C)(=O)=O)C(=O)OC(C)C)NC[C@@H](N)CS [L744,832]	~35

same assay, conditions: HCT-116 cells, Rce1 inhibitor 25 μM, 20 hours

Molecule	K-Ras PM association (percent of total fluorescence at the PM)
O=C(O)c1ccc(NC(c2ccccc2)c2ccc3cccnc3c2O)cc1 (stereo not drawn) [Compound 1, 4-(((8-Hydroxyquinolin-7-yl)(phenyl)methyl)amino)benzoic acid]	more effective at mislocalizing K-Ras than the FTI
Oc1c(C(Nc2ccccc2)c2ccccc2)ccc2cccnc12 (stereo not drawn) [Compound 2, 7-(Phenyl(phenylamino)methyl)quinolin-8-ol]	more effective at mislocalizing K-Ras than the FTI
O=C(O)c1ccc(NC(c2ccc(F)cc2)c2ccc3cccnc3c2O)cc1 (stereo not drawn) [Compound 6, 4-(((4-Fluorophenyl)(8-hydroxyquinolin-7-yl)methyl)amino)benzoic acid]	more effective at mislocalizing K-Ras than the FTI
O=C(O)c1ccc(NC(c2ccc3cccnc3c2O)C2CCCCC2)cc1 (stereo not drawn) [Compound 17, 4-((Cyclohexyl(8-hydroxyquinolin-7-yl)methyl)amino)benzoic acid]	more effective at mislocalizing K-Ras than the FTI

tested on: EGFP-N-Ras; assay: EGFP-N-Ras plasma membrane localization by confocal microscopy; assay type: cell-based, human; settings: HCT-116 cells, FTI 2 μM, 20 hours
Outline: as §1

Molecule	N-Ras PM association (percent of total fluorescence at the PM) [%]
CC[C@H](C)[C@@H](CO[C@@H](Cc1ccccc1)C(=O)N[C@@H](CCS(C)(=O)=O)C(=O)OC(C)C)NC[C@@H](N)CS [L744,832]	< 10

target: T1, human Rce1 (HsRce1); assay: In vitro fluorescence-based CaaX proteolysis assay; assay type: biochemical; settings: single-point, 10 μM
Outline: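 Membranes from yeast expressing HsRce1, in 200 mM Tris pH 7.5, 200 mM NaCl, 1 mg/mL BSA. Preincubated with test compound (from 50× DMSO stock) for 15 min at 30 °C in duplicate wells. Started with quenched ABZ-KSKTKC(farnesyl)QLIM at 20 μM final; membranes 0.25 mg/mL final. Fluorescence 320/420 nm read every 30-60 s for 60 min at 30 °C. Initial velocities expressed as % of DMSO control, normalised by trypsin (10 μg/mL) full digestion.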

Molecule	HsRce1 inhibition (in words)
N#Cc1ccc(C(Nc2ccc(C(=O)O)cc2)c2ccc3cccnc3c2O)cc1 (stereo not drawn) [Compound 3, 4-(((4-Cyanophenyl)(8-hydroxyquinolin-7-yl)methyl)amino)benzoic acid]	did not inhibit HsRce1 activity significantly
O=[N+]([O-])c1ccc(C(Nc2ccccc2)c2ccc3cccnc3c2O)cc1 (stereo not drawn) [Compound 7, reference compound]	did not inhibit HsRce1 activity significantly
O=C(O)c1ccc(NC(c2ccccn2)c2ccc3cccnc3c2O)cc1 (stereo not drawn) [Compound 15, 4-(((8-Hydroxyquinolin-7-yl)(pyridin-2-yl)methyl)amino)benzoic acid]	no significant reduction in Rce1 activity
O=C(O)c1ccc(NC(c2cccnc2)c2ccc3cccnc3c2O)cc1 (stereo not drawn) [Compound 16, 4-(((8-Hydroxyquinolin-7-yl)(pyridin-3-yl)methyl)amino)benzoic acid]	no significant reduction in Rce1 activity
Oc1c(CNc2ccccc2)ccc2cccnc12 [Compound 20, 7-((Phenylamino)methyl)quinolin-8-ol]	no significant effect on Rce1 proteolysis activity
Oc1c(C(Nc2ccccc2)c2c(F)cc(Br)cc2F)ccc2cccnc12 (stereo not drawn) [Compound 24, 7-((4-Bromo-2,6-difluorophenyl)(phenylamino)methyl)quinolin-8-ol]	no significant reduction in Rce1 activity
O=C(O)c1ccc(NC(c2ccc3cccnc3c2O)c2c(F)cc(Br)cc2F)cc1 (stereo not drawn) [Compound 25, 4-(((4-Bromo-2,6-difluorophenyl)(8-hydroxyquinolin-7-yl)methyl)amino)benzoic acid]	no significant reduction in Rce1 activity
CCCCCCCCOc1ccc(C(Nc2ccccc2)c2ccc3cccnc3c2O)cc1 (stereo not drawn) [Compound 26, 7-((4-(Octyloxy)phenyl)(phenylamino)methyl)quinolin-8-ol]	did not inhibit HsRce1 activity significantly
Oc1c(C(Nc2ccccc2)c2ccccc2)cc(Br)c2ccccc12 (stereo not drawn) [Compound 33, 4-Bromo-2-(phenyl(phenylamino)methyl)naphthalen-1-ol]	retained inhibitory activity
Oc1ccc2ccccc2c1C(Nc1ccccc1)c1ccccc1 (stereo not drawn) [Compound 34, 1-(Phenyl(phenylamino)methyl)naphthalen-2-ol]	weaker inhibitors
Oc1ccc2ccc(O)c(C(Nc3ccccc3)c3ccccc3)c2c1 (stereo not drawn) [Compound 35, 1-(Phenyl(phenylamino)methyl)naphthalene-2,7-diol]	weaker inhibitors
c1ccc(NC(c2ccccc2)c2ccc3cccnc3c2)cc1 (stereo not drawn) [Compound 43, N-(Phenyl(quinolin-7-yl)methyl)aniline]	little inhibitory activity
c1ccc(NC(c2ccccc2)c2ccc3ccccc3c2)cc1 (stereo not drawn) [Compound 44, N-(naphthalen-2-yl(phenyl)methyl)aniline]	little inhibitory activity
C[C@@H](N[C@H](c1ccccc1)c1c(O)ccc2ccccc12)c1ccccc1 [Compound 47]	weaker inhibitors
CCOC(=O)c1ccc(NC(c2ccccc2)c2ccccc2)cc1 [Compound 48, Ethyl 4-(benzhydrylamino)benzoate]	Neither the ethyl ester 48 nor the acid derivative 51 showed any effect upon inhibition of the enzyme
CCOC(=O)c1ccc(NC(c2ccccc2)c2ccc(Br)cc2)cc1 (stereo not drawn) [Compound 49, Ethyl 4-(((4-bromophenyl)(phenyl)methyl)amino)benzoate]	relatively inactive
CCOC(=O)c1ccc(NC(c2ccc(Br)cc2)c2ccc(Br)cc2)cc1 [Compound 50, Ethyl 4-((bis(4-bromophenyl)methyl)amino)benzoate]	relatively inactive
O=C(O)c1ccc(NC(c2ccccc2)c2ccccc2)cc1 [Compound 51, 4-(Benzhydrylamino)benzoic acid]	inactive; also recorded: Neither the ethyl ester 48 nor the acid derivative 51 showed any effect upon inhibition of the enzyme
O=C(O)c1ccc(NC(c2ccccc2)c2ccc(Br)cc2)cc1 (stereo not drawn) [Compound 52, 4-(((4-Bromophenyl)(phenyl)methyl)amino) benzoic acid]	relatively inactive
O=C(O)c1ccc(NC(c2ccc(Br)cc2)c2ccc(Br)cc2)cc1 [Compound 53, 4-((bis(4-Bromophenyl)methyl)amino)benzoic acid]	relatively inactive
Methyl 4-(((8-methoxyquinolin-7-yl)(phenyl)methyl)amino)benzoate [Compound 32]	little inhibitory activity
